Test results from ChEMBL document CHEMBL3259668, “Synthesis of N-benzenesulfonamide-1H-pyrazoles bearing arylsulfonyl moiety: novel celecoxib analogs as potent anti-inflammatory agents” (Eur J Med Chem, 2014).

Key:
Rattus norvegicus [1] = assay: Antiinflammatory activity in ip dosed Sprague-Dawley rat assessed as inhibition of carrageenan-induced foot paw edema after 1 hr by plethysmometer analysis; assay type: functional; conditions: Sprauge-Dawley
Method in brief: (§1)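 Rats fasted at least 16 h with free access to water. Compounds were given as a suspension in 0.5% methyl cellulose, with a vehicle-only negative control group. Paw volume was measured by water displacement on a plethysmometer before and after treatment. Inhibition (%) = (1 − D/C) × 100, where D and C are the paw-volume changes in treated and control groups.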

Rattus norvegicus [2] = assay: Antiinflammatory activity in ip dosed Sprague-Dawley rat assessed as inhibition of carrageenan-induced foot paw edema after 2 hrs by plethysmometer analysis; assay type: functional; conditions: Sprauge-Dawley; method in brief: as §1
Rattus norvegicus [3] = assay: Antiinflammatory activity in ip dosed Sprague-Dawley rat assessed as inhibition of carrageenan-induced foot paw edema after 3 hrs by plethysmometer analysis; assay type: functional; conditions: Sprauge-Dawley; method in brief: as §1
[4] = Toxicity in ip dosed mouse assessed as behavioral changes and death during observation up to 72 hrs; assay type: organism-based; conditions: in vivo
Method in brief: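 Male mice in groups, given test compounds intraperitoneally at various doses. Watched continuously for up to 6 h, then kept under observation for 72 h, recording all behavioural changes and deaths. Percentage of deaths at each dose was converted to probits to calculate LD50 (mM/kg).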

Mus musculus [5] = assay: Analgesic activity in ip dosed albino Swiss mouse after 0.5 hrs by hot plate test; assay type: functional
Method in brief: (§2)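 Mice given a single intraperitoneal dose of test compound (5-200 mg/kg). Reaction time on the hot plate was measured before treatment as the control and again at 15, 30, 60 and 120 min after injection, with a 60 s cut-off. Each animal served as its own control.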

Mus musculus [6] = assay: Analgesic activity in ip dosed albino Swiss mouse after 1 hr by hot plate test; assay type: functional; method in brief: as §2
Mus musculus [7] = assay: Analgesic activity in ip dosed albino Swiss mouse after 2 hrs by hot plate test; assay type: functional; method in brief: as §2
Rattus norvegicus [8] = assay: Gastrointestinal toxicity in albino rat assessed as ulcer index at 100 umol/kg, po qd for 3 days measured 6 hrs after last dose; conditions: in vivo, 100 µmol/kg
[9] = target: T1, Prostaglandin G/H synthase 1 (Ovis aries) (UniProt P05979); assay: Inhibition of ovine COX1 at 5 uM
T1 sequence (whole entry): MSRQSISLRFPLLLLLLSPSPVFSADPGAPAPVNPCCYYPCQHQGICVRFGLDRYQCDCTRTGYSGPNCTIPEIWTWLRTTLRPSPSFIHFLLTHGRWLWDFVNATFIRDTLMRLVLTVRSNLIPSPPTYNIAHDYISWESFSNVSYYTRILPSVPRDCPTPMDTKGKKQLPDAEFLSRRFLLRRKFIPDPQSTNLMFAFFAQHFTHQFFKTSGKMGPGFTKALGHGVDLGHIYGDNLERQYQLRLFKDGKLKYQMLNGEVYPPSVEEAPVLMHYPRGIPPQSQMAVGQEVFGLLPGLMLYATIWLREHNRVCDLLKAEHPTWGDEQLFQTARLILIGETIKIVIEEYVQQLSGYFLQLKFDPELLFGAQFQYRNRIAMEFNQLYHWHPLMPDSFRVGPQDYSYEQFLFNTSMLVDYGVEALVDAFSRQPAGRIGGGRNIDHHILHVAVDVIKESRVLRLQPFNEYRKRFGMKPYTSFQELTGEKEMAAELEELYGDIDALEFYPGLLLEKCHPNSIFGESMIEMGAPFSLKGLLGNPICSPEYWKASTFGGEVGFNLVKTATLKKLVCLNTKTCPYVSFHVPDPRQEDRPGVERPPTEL

Ovis aries = species: Ovis aries; assay: Selectivity index, ratio of ovine COX2 to ovine COX1

O=S(=O)(C/C(=N/O)c1ccccc1)c1ccccc1
ED50 (Rattus norvegicus [1]): 285 µM/kg | ED50 (Rattus norvegicus [2]): 245 µM/kg | ED50 (Rattus norvegicus [3]): 256 µM/kg | LD50 at 72 h [4]: 17400 µmol/kg | ED50 (Mus musculus [5]): 320 µM/kg | ED50 (Mus musculus [6]): 265 µM/kg | ED50 (Mus musculus [7]): 244 µM/kg

Cc1ccc(C(=O)CS(=O)(=O)c2ccccc2)cc1
ED50 (Rattus norvegicus [1]): 145 µM/kg | ED50 (Rattus norvegicus [2]): 137 µM/kg | ED50 (Rattus norvegicus [3]): 133 µM/kg | LD50 at 72 h [4]: 14300 µmol/kg | ED50 (Mus musculus [5]): 168 µM/kg | ED50 (Mus musculus [6]): 408 µM/kg | ED50 (Mus musculus [7]): 434 µM/kg

Cc1ccc(S(=O)(=O)CC(=O)c2ccc(Br)cc2)cc1
ED50 (Rattus norvegicus [1]): 213 µM/kg | ED50 (Rattus norvegicus [2]): 213 µM/kg | ED50 (Rattus norvegicus [3]): 200 µM/kg | LD50 at 72 h [4]: 12700 µmol/kg | ED50 (Mus musculus [5]): 73 µM/kg | ED50 (Mus musculus [6]): 69 µM/kg | ED50 (Mus musculus [7]): 66 µM/kg

O=C(CS(=O)(=O)c1ccccc1)c1ccc(Br)cc1
ED50 (Rattus norvegicus [1]): 550 µM/kg | ED50 (Rattus norvegicus [2]): 350 µM/kg | ED50 (Rattus norvegicus [3]): 327 µM/kg | LD50 at 72 h [4]: 12400 µmol/kg | ED50 (Mus musculus [5]): 218 µM/kg | ED50 (Mus musculus [6]): 318 µM/kg | ED50 (Mus musculus [7]): 318 µM/kg

Cc1ccc(/C(CS(=O)(=O)c2ccccc2)=N\Nc2ccccc2)cc1
ED50 (Rattus norvegicus [1]): 280 µM/kg | ED50 (Rattus norvegicus [2]): 181 µM/kg | ED50 (Rattus norvegicus [3]): 169 µM/kg | LD50 at 72 h [4]: 11500 µmol/kg | ED50 (Mus musculus [5]): 220 µM/kg | ED50 (Mus musculus [6]): 260 µM/kg | ED50 (Mus musculus [7]): 288 µM/kg

Cc1ccc(-c2cc(C(F)(F)F)nn2-c2ccc(S(N)(=O)=O)cc2)cc1 [CELECOXIB]
ED50 (Rattus norvegicus [1]): 89 µM/kg | ED50 (Rattus norvegicus [2]): 89 µM/kg | ED50 (Rattus norvegicus [3]): 86 µM/kg | LD50 at 72 h [4]: 9800 µmol/kg | ED50 (Mus musculus [5]): 156 µM/kg | ED50 (Mus musculus [6]): 72 µM/kg | ED50 (Mus musculus [7]): 70 µM/kg | UI (Rattus norvegicus [8]): 0.92

CC(=O)c1nn(-c2ccc(S(N)(=O)=O)cc2)c(-c2ccccc2)c1S(=O)(=O)c1ccccc1
ED50 (Rattus norvegicus [1]): 363 µM/kg | ED50 (Rattus norvegicus [2]): 376 µM/kg | ED50 (Rattus norvegicus [3]): 372 µM/kg | LD50 at 72 h [4]: 10100 µmol/kg | ED50 (Mus musculus [5]): 311 µM/kg | ED50 (Mus musculus [6]): 261 µM/kg | ED50 (Mus musculus [7]): 261 µM/kg

CC(=O)c1nn(-c2ccc(S(N)(=O)=O)cc2)c(-c2ccc(Br)cc2)c1S(=O)(=O)c1ccccc1
ED50 (Rattus norvegicus [1]): 87 µM/kg | ED50 (Rattus norvegicus [2]): 64 µM/kg | ED50 (Rattus norvegicus [3]): 68 µM/kg | LD50 at 72 h [4]: 7100 µmol/kg | inhibition [9]: 34% | Selectivity Index (Ovis aries): 0.79 | ED50 (Mus musculus [5]): 57 µM/kg | ED50 (Mus musculus [6]): 81 µM/kg | ED50 (Mus musculus [7]): 80 µM/kg | UI (Rattus norvegicus [8]): 2.86

Cc1ccc(/C(CS(=O)(=O)c2ccccc2)=N\O)cc1
ED50 (Rattus norvegicus [1]): 271 µM/kg | ED50 (Rattus norvegicus [2]): 238 µM/kg | ED50 (Rattus norvegicus [3]): 237 µM/kg | LD50 at 72 h [4]: 9000 µmol/kg | ED50 (Mus musculus [5]): 212 µM/kg | ED50 (Mus musculus [6]): 203 µM/kg | ED50 (Mus musculus [7]): 200 µM/kg

CC(=O)c1nn(-c2ccc(S(N)(=O)=O)cc2)c(-c2ccc(C)cc2)c1S(=O)(=O)c1ccccc1
ED50 (Rattus norvegicus [1]): 112 µM/kg | ED50 (Rattus norvegicus [2]): 102 µM/kg | ED50 (Rattus norvegicus [3]): 95 µM/kg | LD50 at 72 h [4]: 10100 µmol/kg | inhibition [9]: 18% | Selectivity Index (Ovis aries): 1.83 | ED50 (Mus musculus [5]): 50 µM/kg | ED50 (Mus musculus [6]): 147 µM/kg | ED50 (Mus musculus [7]): 147 µM/kg | UI (Rattus norvegicus [8]): 2.25

CC(=O)c1nn(-c2ccc(S(N)(=O)=O)cc2)c(-c2ccc(Br)cc2)c1S(=O)(=O)c1ccc(C)cc1
ED50 (Rattus norvegicus [1]): 75 µM/kg | ED50 (Rattus norvegicus [2]): 54 µM/kg | ED50 (Rattus norvegicus [3]): 51 µM/kg | LD50 at 72 h [4]: 7100 µmol/kg | inhibition [9]: 3% | Selectivity Index (Ovis aries): 13 | ED50 (Mus musculus [5]): 69 µM/kg | ED50 (Mus musculus [6]): 195 µM/kg | ED50 (Mus musculus [7]): 204 µM/kg | UI (Rattus norvegicus [8]): 0.98

O=C(CS(=O)(=O)c1ccccc1)c1ccccc1
ED50 (Rattus norvegicus [1]): 238 µM/kg | ED50 (Rattus norvegicus [2]): 232 µM/kg | ED50 (Rattus norvegicus [3]): 242 µM/kg | LD50 at 72 h [4]: 19700 µmol/kg | ED50 (Mus musculus [5]): 250 µM/kg | ED50 (Mus musculus [6]): 158 µM/kg | ED50 (Mus musculus [7]): 145 µM/kg

O=S(=O)(C/C(=N/Nc1ccccc1)c1ccccc1)c1ccccc1
ED50 (Rattus norvegicus [1]): 270 µM/kg | ED50 (Rattus norvegicus [2]): 248 µM/kg | ED50 (Rattus norvegicus [3]): 256 µM/kg | LD50 at 72 h [4]: 14600 µmol/kg | ED50 (Mus musculus [5]): 285 µM/kg | ED50 (Mus musculus [6]): 319 µM/kg | ED50 (Mus musculus [7]): 345 µM/kg
